Experimental findings from ChEMBL document CHEMBL4725350, “2-Oxaadamant-1-yl Ureas as Soluble Epoxide Hydrolase Inhibitors: In Vivo Evaluation in a Murine Model of Acute Pancreatitis” (J Med Chem, 2020) are described below.

Activity calls are given as the source filed them. The calls are words filed in the database; no cut-off is given here.

Data set [1] is filed under the species Homo sapiens. Briefly: Selectivity ratio of inhibition of recombinant human CYP2C19 to IC50 for inhibition of recombinant human soluble epoxide hydrolase.
In data set [2] the target is T1, Bifunctional epoxide hydrolase 2 (Homo sapiens, UniProt P34913).
T1 sequence (P34913 whole entry): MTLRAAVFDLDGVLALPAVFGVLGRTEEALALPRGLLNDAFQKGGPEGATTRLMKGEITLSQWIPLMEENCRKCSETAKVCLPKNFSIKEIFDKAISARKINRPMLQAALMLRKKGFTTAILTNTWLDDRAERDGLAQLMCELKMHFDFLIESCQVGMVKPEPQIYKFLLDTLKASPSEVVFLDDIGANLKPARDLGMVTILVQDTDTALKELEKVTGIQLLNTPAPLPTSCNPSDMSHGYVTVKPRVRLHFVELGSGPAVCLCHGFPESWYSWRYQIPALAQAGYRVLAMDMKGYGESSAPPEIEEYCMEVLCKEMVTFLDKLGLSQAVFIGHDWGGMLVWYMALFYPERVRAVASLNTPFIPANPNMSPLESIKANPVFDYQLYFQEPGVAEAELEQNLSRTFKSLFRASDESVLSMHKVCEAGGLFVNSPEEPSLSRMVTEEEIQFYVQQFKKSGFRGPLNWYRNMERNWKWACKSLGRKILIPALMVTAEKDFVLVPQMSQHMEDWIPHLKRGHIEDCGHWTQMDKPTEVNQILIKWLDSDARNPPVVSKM
Description: Inhibition of recombinant human soluble epoxide hydrolase using CMNPC as substrate preincubated for 5 mins followed by substrate addition and measured at 30 secs interval for 10 mins by fluorescence assay.

The nature of data set [3]: Selectivity ratio of inhibition of recombinant human CYP3A4 to IC50 for inhibition of recombinant mouse soluble epoxide hydrolase using 7-BFC as substrate.
Data set [4] can be described thus: Apparent permeability across apical to basolateral side in human Caco-2 cells at 10 uM measured after 2 hrs by LC-MS/MS analysis. Conditions: caco-2, 2 h. (Caco-2 monolayers are a common model of the intestinal barrier.)
Data set [5] can be described thus: Efflux ratio of apparent permeability across basolateral to apical side over apical to basolateral side in human Caco-2 cells at 10 uM measured after 2 hrs by LC-MS/MS analysis.
A short description of data set [6]: Selectivity ratio of inhibition of recombinant human CYP2D6 to IC50 for inhibition of recombinant mouse soluble epoxide hydrolase.
Data set [7] can be described thus: Selectivity ratio of inhibition of recombinant human CYP2C9 to IC50 for inhibition of recombinant mouse soluble epoxide hydrolase.
In data set [8] the test system is Mus musculus. Briefly: Protection against cerulein-induced acute pancreatitis in C57BL/6J mouse assessed as reduction in ATF3 mRNA level at 30 mg/kg administered twice per day for 5 days followed by cerulein addition and measured 24 hrs post-last dose by Trisure-reagent based RT-PCR analysis. The class given is functional, organism-based. Conditions: time 6.0 day. The gist of the method:
(§1)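 Pre-induction (prevention) protocol in C57BL/6J mice. Inhibitor is given ip at 30 mg/kg before cerulein induction of acute pancreatitis. Pancreatic mRNA of TNF-α, IL-1β, MCP-1 and ATF3 is compared with control and cerulein-only mice. Mean ± SEM, n = 5 per group.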

Data set [9] can be described thus: Acute toxicity in CD-1 mouse assessed as effect on body weight at 5 to 80 mg/kg, ip administered daily for 5 days and measured for 5 days. Format: organism-based. Conditions: in vivo, 240 h, dose 5-80 mg/kg, time 10 day. Summed up: (§2)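 Mice received the compound intraperitoneally once a day for five consecutive days at 5, 10, 20 and 80 mg/kg. Acute toxicity was judged from body weight during treatment, apparent behaviour problems and the presence of petechiae.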

Data set [10] in a line: Acute toxicity in CD-1 mouse assessed as petechiae at 5 to 80 mg/kg, ip administered daily for 5 days. Format: organism-based. Conditions: in vivo, 120 h, dose 5-80 mg/kg, time 5 day. Summed up:
as §2

The test system of data set [11] is Mus musculus. Briefly: Protection against cerulein-induced acute pancreatitis in C57BL/6J mouse assessed as reduction in TNF-alpha mRNA level at 3 mg/kg administered 24 hrs post-cerulein addition and measured after 24 hrs by Trisure-reagent based RT-PCR analysis. Format: functional, organism-based. The gist of the method:
(§3)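 Post-induction (treatment) protocol in C57BL/6J mice. Acute pancreatitis is induced by several cerulein administrations, followed by ip sEH inhibitor at 3 or 30 mg/kg. Pancreatic mRNA of TNF-α, IL-1β, MCP-1 and ATF3 is quantified against control and cerulein-only groups. Mean ± SEM, n = 5 per group.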

The subject of data set [12] is Mus musculus. Briefly: Protection against cerulein-induced acute pancreatitis in C57BL/6J mouse assessed as reduction in TNF-alpha mRNA level at 30 mg/kg administered twice per day for 5 days followed by cerulein addition and measured 24 hrs post-last dose by Trisure-reagent based RT-PCR analysis. The class given is functional, organism-based. Conditions: time 6.0 day. Summed up:
as §1

The test system of data set [13] is Mus musculus. Briefly: Protection against cerulein-induced acute pancreatitis in C57BL/6J mouse assessed as reduction in edema at 30 mg/kg administered 24 hrs post-cerulein addition and measured after 24 hrs by H and E staining based histological analysis. The class given is functional, organism-based. Summed up: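 H&E-stained pancreas sections are scored for edema and inflammation. Groups are control, cerulein and cerulein plus inhibitor, in both the pre-induction and post-induction cerulein acute pancreatitis models in mice.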

For data set [14], the system named is Mus musculus. Description: Protection against cerulein-induced acute pancreatitis in C57BL/6J mouse assessed as reduction in IL1-beta mRNA level at 3 mg/kg administered 24 hrs post-cerulein addition and measured after 24 hrs by Trisure-reagent based RT-PCR analysis. The class given is functional, organism-based. The gist of the method:
as §3

Data set [15] deals with Mus musculus. Description: Protection against cerulein-induced acute pancreatitis in C57BL/6J mouse assessed as reduction in MCP1 mRNA level at 3 mg/kg administered 24 hrs post-cerulein addition and measured after 24 hrs by Trisure-reagent based RT-PCR analysis. Format: functional, organism-based. The gist of the method:
as §3

Data set [16] in a line: Cmax in CD-1 mouse at 1 mg/kg, ip measured up to 24 hrs by LC-MS analysis. Further details: route intraperitoneal, dose 1 mg/kg, time <=24. As to conditions: in vivo. Format: ADME, organism-based. The gist of the method: (§4)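 Single dose, 1 mg/kg, given to mice intravenously or intraperitoneally. Parameters are taken from the plasma concentration–time profile: T1/2, Tmax, Cmax, C0 (iv only), AUClast, AUCINF_obs, Vz and Cl. Bioavailability is derived from ip versus iv exposure.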

Data set [17] is described as follows: Apparent volume of distribution in CD-1 mouse at 1 mg/kg, ip measured up to 24 hrs by LC-MS analysis. The class given is ADME, organism-based. As to conditions: in vivo. Summed up: as §4
A short description of data set [18]: Clearance in CD-1 mouse at 1 mg/kg, ip measured up to 24 hrs by LC-MS analysis. As to conditions: in vivo. Format: ADME, organism-based. Summed up:
as §4

Data set [19] has as its system Mus musculus. Description: Protection against cerulein-induced acute pancreatitis in C57BL/6J mouse assessed as reduction in MCP1 mRNA level at 30 mg/kg administered 24 hrs post-cerulein addition and measured after 24 hrs by Trisure-reagent based RT-PCR analysis. The class given is functional, organism-based. Summed up:
as §3

The test system of data set [20] is Mus musculus. Description: Protection against cerulein-induced acute pancreatitis in C57BL/6J mouse assessed as reduction in TNF-alpha mRNA level at 30 mg/kg administered 24 hrs post-cerulein addition and measured after 24 hrs by Trisure-reagent based RT-PCR analysis. Format: functional, organism-based. The gist of the method:
as §3

In data set [21] the test system is Mus musculus. Description: Protection against cerulein-induced acute pancreatitis in C57BL/6J mouse assessed as reduction in MCP1 mRNA level at 30 mg/kg administered twice per day for 5 days followed by cerulein addition and measured 24 hrs post-last dose by Trisure-reagent based RT-PCR analysis. Format: functional, organism-based. Conditions: time 6.0 day. Summed up: as §1

Data set [22] concerns Mus musculus. Description: Protection against cerulein-induced acute pancreatitis in C57BL/6J mouse assessed as reduction in IL-1beta mRNA level at 30 mg/kg administered twice per day for 5 days followed by cerulein addition and measured 24 hrs post-last dose by Trisure-reagent based RT-PCR analysis. The class given is functional, organism-based. As to conditions: time 6.0 day. The gist of the method: as §1

In general, IC50 refers to the point on the concentration scale where inhibition reaches its midpoint. By Papp is commonly meant a coefficient for how fast a substance crosses the barrier. Broadly, the efflux ratio is a quotient of directional permeabilities that is used to spot active efflux. Take `CC(=O)N1CCC(NC(=O)NC23CC4CC(CC(C4)O2)C3)CC1`: the Selectivity ratio in data set [1], in data set [3], in data set [6] and in data set [7] was above 100 each time. The IC50 in data set [2] came to 29.9 nM. Besides, the Papp in data set [4] was found to be 2.24 ×10⁻⁶ cm/s. For the same compound, the efflux ratio at 2 h, 10 µM in [5] is 4.3.

The term Cmax denotes the highest concentration seen after dosing. In general, CL/F refers to the apparent clearance, not corrected for the fraction that reaches the circulation. With `CC(C)S(=O)(=O)N1CCC(NC(=O)NC23CC4CC(CC(C4)O2)C3)CC1`, the outcome in data set [8], in data set [12], in data set [13], in [19], in data set [20] and in [21] was Active. In data set [22], the result was Active. In addition, the Activity result in data set [9] and in [10] was “Non-Toxic” throughout. The outcome in data set [11], in data set [14] and in data set [15] was inactive. The same compound had a Cmax in data set [16] of 117.33 ng/mL. Moreover, the Vz in data set [17] is 124.02 L/kg. In data set [18], this compound showed an apparent clearance (CL/F) of 474 mL/min/kg.
